In the library only some 1.6% were active in any assay of this set; here they are far more common.
proCasp3 act: activators of human procaspase-3 D3A mutant, primary screen, biochemical, absorbance, PC-3 D3A mutant, single concentration | Caspase-3 (Homo sapiens), P42574 | recombinant procaspase-3 D3A, Ac-DEVD-pNA absorbance 405 nm | activation, % at 8.5 µM | 330,000 tested, 0.11% active | AID 463141, 2010;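 active = activation above the mean of all tested compounds plus 3 SD, cut at about 21% in these data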
Target sequence (P42574 whole entry D9A/D28A/D175A): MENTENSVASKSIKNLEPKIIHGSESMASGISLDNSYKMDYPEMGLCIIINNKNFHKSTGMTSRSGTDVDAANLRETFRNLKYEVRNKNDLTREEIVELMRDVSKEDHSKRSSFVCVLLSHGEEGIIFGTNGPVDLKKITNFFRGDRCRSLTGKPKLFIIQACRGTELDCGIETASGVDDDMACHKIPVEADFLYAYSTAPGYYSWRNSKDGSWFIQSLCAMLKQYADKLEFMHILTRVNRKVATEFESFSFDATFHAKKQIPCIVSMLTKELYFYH
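Assay system – Procaspase-3 D3A mutant, all three cleavage aspartates alanine · Controls – DMSO-only low control, 5 µM PC-3 D3A high control · Schedule – 1 h compound preincubation, 2 h substrate hydrolysis at 25 °C · Signal – 405 nm absorbance of p-nitroaniline, reads at 0 and 120 min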
procasp7 counter: procaspase-7 activators, primary screen, counter-screen for procaspase-3 activator project, biochemical, absorbance, HTS, human | Caspase-7 (Homo sapiens), P55210 | recombinant procaspase-7, Ac-DEVD-pNA absorbance 405 nm; D23A/D198A/D206A triple mutant, cannot self-cleave; scale: DMSO 0, 5 µM enzyme 100 | activation, % at 8.5 µM | 330,000 tested, 0.093% active | AID 463210, 2010;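 active = percent activation above the screen-wide mean plus 3 SD, cut at about 25% in these data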
Target sequence (P55210 whole entry D23A/D198A/D206A): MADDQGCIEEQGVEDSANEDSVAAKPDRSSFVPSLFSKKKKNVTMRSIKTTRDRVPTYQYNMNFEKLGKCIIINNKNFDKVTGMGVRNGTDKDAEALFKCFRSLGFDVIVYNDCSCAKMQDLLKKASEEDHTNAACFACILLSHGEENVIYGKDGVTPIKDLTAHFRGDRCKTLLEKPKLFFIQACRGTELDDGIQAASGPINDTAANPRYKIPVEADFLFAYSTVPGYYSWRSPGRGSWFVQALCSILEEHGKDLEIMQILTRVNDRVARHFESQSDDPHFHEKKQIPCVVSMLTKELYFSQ
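buffer or medium = Zinc-free HEPES/NaCl buffer, pH 7.4 | material = Procaspase-7 triple mutant (PC-7 D3A) | input = 2 µM procaspase-7 mutant as dispensed | signal = Epi-absorbance of released pNA at 405 nm, two timepoints | timing = 1 h preincubation, 2 h reaction | replicates = singlicate compound testing | evaluation = % activation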
Neddyl block: inhibitors of cullin neddylation, primary screen, biochemical, TR-FRET, uHTS, NAE and Ubc12. 360,000 tested, 0.58% active. calls only at 25 µM. NEDD8-conjugating enzyme Ubc12 (Homo sapiens) + NEDD8-activating enzyme E1 regulatory …; in the data active = inhibition above about 36%
proKLK7 act: proKLK7 zymogen activators, primary screen, biochemical, fluorescence intensity | Kallikrein-7 (Homo sapiens), P49862 | purified proKLK7, EDANS-DABCYL substrate fluorescence; 100% is mature enzyme control, 0% vehicle | activation, % at 7 µM | 370,000 tested, 0.9% active | AID 652039, 2013;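 active = activation above the mean of all tested compounds plus 3 SD, computed per campaign excluding outliers beyond control limits, cut at about 13% in these data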
proKLK7 act conf: proKLK7 zymogen activators, confirmation, biochemical, fluorescence intensity, triplicate; activation, % at 7 µM; 3,200 tested, 68% active; AID 686949, 2013; purified proKLK7, EDANS-DABCYL substrate fluorescence; scaled: vehicle 0, mature enzyme 100; shares compounds with proKLK7 act;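 active = activation, as change over the incubation, above the mean of all tested compounds plus 3 SD, cut at about 13% in these data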
EDANS interfere: EDANS-DABCYL substrate optical interference, artefact control for kallikrein-7 zymogen activator project, biochemical, fluorescence intensity, high throughput; activation, % at 7 µM; no enzyme, 4 h; solvent 0%, active enzyme control 100%; AID 686952, 2013; 3,200 tested, 80% active; shares compounds with proKLK7 act;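 active = activation above the all-compound mean plus 3 SD, ignoring values outside control-based bounds, cut at about 4.8% in these data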;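 note: value is the 4 h activation minus the activation read at time zero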
K7 EDANS ctr: counter-screen for kallikrein-7 activators: EDANS-DABCYL interference, dose response | AID 720493 | EC50, µM | shares compounds with proKLK7 act | 250 tested, 20% active | EDANS-DABCYL peptide fluorescence interference, no enzyme;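 active = compounds that raise the fluorescence signal in this interference counterscreen, with EC50 at or below 10 µM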;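 note: intact quenched peptide substrate alone read at 355 nm excitation and 520 nm emission; signal is fluorescence gain from T0 to T4 after four hours at room temperature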
Hits are given with their value; i = inactive; nt = no result given.

SMILES	proCasp3 act	procasp7 counter	Neddyl block	proKLK7 act	proKLK7 act conf	EDANS interfere	others
Brc1ccc(-c2cn3nc4c(nc3n2)CCCC4)cc1	i	i	i	i	nt	nt
O=c1[nH]c(N2CCOCC2)cc2ccccc12	i	i	nt	34	20	i	K7 EDANS ctr=i
COc1ccc(N2CCN(C(=O)c3oc4ccccc4c3NC(=O)Cc3ccc(OC)c(OC)c3)CC2)cc1	i	i	i	i	nt	nt
CCn1c2ccccc2c2cc(NC(=O)COC(=O)c3cc(F)ccc3C)ccc21	nt	nt	nt	i	nt	nt
CN(C)c1ccc2nc3ccc(=[N+](C)C)cc-3sc2c1	i	i	i	i	nt	nt
COc1ccc(-c2cc(C(=O)NN=Cc3ccc(C)s3)[nH]n2)cc1	nt	nt	nt	i	nt	nt
CC1(C)Cc2c(sc(NC(=O)c3ccc(S(=O)(=O)N4CCCC4)cc3)c2C#N)C(C)(C)N1	i	i	i	38	141	154
CN(C)c1ccc(-c2nc3ncc(Cl)cc3[nH]2)cc1	nt	nt	nt	17.1	i	11.9
CC(=O)N1N=C(c2ccccc2)CC1c1cccs1 (stereo not given)	nt	nt	i	i	nt	nt
COc1ccc(/C=C/S(=O)(=O)NC2CCCC2)c(CNC(=O)OC(C)(C)C)c1	nt	nt	nt	i	nt	nt
CC1(c2ccccc2)NC(=O)N(NC(=O)COC(=O)c2cc(Br)ccc2O)C1=O (stereo not given)	i	i	i	27.5	34.4	38.3
CC(=O)Nc1cc(-c2cccc(CO)c2)cn2c(-c3ccc(F)cc3)cnc12	nt	nt	i	i	nt	nt
CC1CN(Cc2c(O)ccc3c(=O)c(-c4ccccc4Cl)coc23)CC(C)O1 (stereo not given)	i	i	nt	90	26	30
Cc1cccn2c(=O)c3cc(C(N)=S)c(=N)n(CCCOC(C)C)c3nc12	i	i	nt	45.6	i	5.7
O=C(COC(=O)C12CC3CC(CC(O)(C3)C1)C2)Nc1ccc(Cl)c(S(=O)(=O)N2CCOCC2)c1	i	i	i	i	nt	nt
CC1(C)S[C@@H]2[C@H](NC(=O)[C@H](N)c3ccccc3)C(=O)N2[C@H]1C(=O)OC1OC(=O)c2ccccc21 (stereo not given in full)	i	i	i	16	i	4.6
N#Cc1c(N)n(CCOC(=O)c2cccc(Br)c2)c2nc3ccccc3nc12	i	i	nt	i	nt	nt
CCN(CC)C(=O)CN1C(=O)COCC1=O	i	i	i	i	nt	nt
CCN1CCN(C(=O)c2cc3c(=O)n4ccccc4nc3s2)CC1	i	i	nt	55	44	57
COc1ccc2[nH]c3c(c2c1)CCN1C(=O)C(CC(=O)NCc2ccco2)C[C@H](C(=O)N2CCCCC2)[C@@]31C (stereo not given in full)	i	i	i	i	nt	nt
Cc1cccc(NC(=O)CN2C(=O)S/C(=C\c3cc(C)n(C)c3C)C2=O)c1	i	i	i	i	nt	nt
CCOC(=O)Nc1ccc2c(COC(=O)CNS(=O)(=O)c3cccc(Br)c3)cc(=O)oc2c1	i	i	i	15	30	34
N#Cc1nc(-c2ccccc2F)oc1NCCc1ccccc1	i	i	nt	i	nt	nt
COc1ccc2oc(=N)c(C(=O)Nc3ccccc3Cl)cc2c1	i	i	i	i	nt	nt
Cc1ccc(S(=O)(=O)N2CCOCC2)cc1C(=O)O	i	i	i	i	nt	nt
SMILES	proCasp3 act	procasp7 counter	Neddyl block	proKLK7 act	proKLK7 act conf	EDANS interfere	others
COC(=O)[C@]1(C#N)CC(=O)N(C)[C@@H]1c1ccccc1	nt	nt	nt	i	nt	nt
O=C(OCC(=O)N1CCCc2ccccc21)c1cc(Br)ccc1O	i	i	i	i	nt	nt
CSc1nc2nc(Cl)c(Cl)nc2[nH]1	nt	nt	nt	26	45	46
COc1ccc(-c2cc(C(F)(F)F)nc(SCC(N)=O)n2)cc1	i	i	nt	15	i	6.6
Cc1ccc(NC(=O)CN2C(=O)S/C(=C\c3cc(C)n(C)c3C)C2=O)cc1	i	i	i	20	i	i
Nc1ccc2nc(-c3cc(Cl)c(N)c(Cl)c3)[nH]c2c1	i	i	nt	23.5	20.8	12.8	K7 EDANS ctr=i
COc1ccccc1C1C2=C(CC(C)(C)CC2=O)N(CC(=O)O)C2=C1C(=O)CC(C)(C)C2	i	i	i	21.3	30.2	34.0
COc1ccc(-c2cn3cc(C)ccc3n2)cc1OC	i	i	nt	13	i	13
CC(OC(=O)c1ccccc1NCCO)C(=O)NC1CCCCC1C (stereo not given)	i	i	nt	21	19	21
COc1ccc2oc(-c3ccccc3)c(C(=O)O)c2c1	i	i	nt	i	nt	nt
COCCNC(=O)/C(C#N)=C/c1c(N2CCN(c3ccc(OC)cc3)CC2)nc2c(C)cccn2c1=O	i	i	i	15	14	11	K7 EDANS ctr=i
COc1ccc(Br)cc1S(=O)(=O)NCCN1CCOCC1	i	i	i	42	i	i
CCN(CC)CCOC(=O)c1ccc(N/C=C(/C#N)c2nc(-c3ccc4c(c3)OCO4)cs2)cc1	i	i	i	i	nt	nt
Cc1ccc2ncccc2c1	i	i	i	i	nt	nt
Cc1ccc(NC(=O)N2CCC(N(C)CCC(C)C)CC2)cc1F	nt	nt	nt	i	nt	nt
COc1cc2c(cc1OC)C(C(N)=O)NCC2 (stereo not given)	nt	nt	i	54	i	i
Nc1ccc(S(=O)(=O)NC2(C(F)(F)F)NC(=O)N(Cc3ccccc3)C2=O)cc1 (stereo not given)	i	i	i	i	nt	nt
COc1ccc(C(=O)NC(C)c2ccncc2)cc1S(=O)(=O)N(C)Cc1ccccc1 (stereo not given)	i	i	i	i	nt	nt
O=c1c(-c2ccc(Br)cc2)coc2c(CN3CCOCC3)c(O)ccc12	i	i	nt	14	13	5.8	K7 EDANS ctr=i
O=C(OC12CCCN(C1)/C(=C/c1cccc(Cl)c1)C2)c1ccco1 (stereo not given)	nt	nt	nt	i	nt	nt
C[C@]12c3[nH]c4cc(-c5ccco5)ccc4c3CCN1C(=O)[C@@H](CC(=O)NCc1ccco1)C[C@@H]2C(=O)N1CCOCC1	i	i	nt	75	81	75
Cc1nc2ccc(-c3nc4ccc(N)cc4[nH]3)cc2[nH]1	i	i	nt	37.0	68.8	66.5
N#Cc1c(N)n(-c2cccc(O)c2)c2nc3ccccc3nc12	i	i	nt	117	42	47
c1ccc(Nc2c(-c3ccco3)nc3ccccn23)cc1	i	i	nt	16	68	72
CCCCc1ccc(NC(=O)CSc2nc(=O)n3cc(C)ccc3n2)cc1	i	i	i	i	nt	nt
